Activity calls are given as the source filed them. No cut-off for these calls is given here.
What follows are molecules tested against T1, Mitogen-activated protein kinase 1 (Homo sapiens, UniProt P28482) (assay: Binding to phosphorylated ERK2 (unknown origin) by temperature dependent fluorescence (TdF) assay).
T1 sequence (P28482 whole entry): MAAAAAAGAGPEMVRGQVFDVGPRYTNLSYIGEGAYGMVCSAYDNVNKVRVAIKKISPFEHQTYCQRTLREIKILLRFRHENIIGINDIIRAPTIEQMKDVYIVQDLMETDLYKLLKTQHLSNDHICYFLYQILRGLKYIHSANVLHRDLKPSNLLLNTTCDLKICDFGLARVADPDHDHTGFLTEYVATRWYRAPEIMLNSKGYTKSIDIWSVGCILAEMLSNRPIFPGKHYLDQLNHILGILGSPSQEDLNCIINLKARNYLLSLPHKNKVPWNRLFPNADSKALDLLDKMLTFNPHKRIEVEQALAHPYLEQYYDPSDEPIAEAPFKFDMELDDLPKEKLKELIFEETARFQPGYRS

Kd [nM]	SMILES
> 10000	CC(=O)c1ccc(N2CCN(C(=O)CN3CC[C@@H](C(=O)Nc4ccc(O)cc4Cl)C3)CC2)cc1
270	CC(=O)c1ccc(N2CCN(C(=O)CN3CCC(C(=O)Nc4ccc(O)c(Cl)c4)C3)CC2)cc1 (racemic)
150	O=C(Nc1ccc(O)c(Cl)c1)[C@@H]1CCN(CC(=O)N2CCN(c3cccc(Cl)c3)CC2)C1
> 10000	CC(=O)c1ccc(N2CCN(C(=O)CN3CC[C@@H](C(=O)Nc4cc(Cl)c(O)c(Cl)c4)C3)CC2)cc1
720	O=C(Nc1ccc(O)c(Cl)c1)[C@@H]1CCN(CC(=O)N2CCN(c3ccc(-c4ccccc4)cc3)CC2)C1
270	O=C(Nc1ccc(O)c(Cl)c1)[C@@H]1CCN(CC(=O)N2CCN(c3nc4ccccc4s3)CC2)C1
630	CC(=O)c1ccc(N2CCN(C(=O)CN3CC[C@@H](C(=O)Nc4ccc(O)c(F)c4)C3)CC2)cc1

These molecules were tested against Mitogen-activated protein kinase 1 (Mus musculus) (UniProt P63085) (assay: Inhibition of inactive ERK2 (mouse) coupled with human MEK1 using IMAP peptide substrate after 30 mins by coupled ERK2 assay).
Mitogen-activated protein kinase 1 (Mus musculus), sequence (P63085 whole entry, looked up): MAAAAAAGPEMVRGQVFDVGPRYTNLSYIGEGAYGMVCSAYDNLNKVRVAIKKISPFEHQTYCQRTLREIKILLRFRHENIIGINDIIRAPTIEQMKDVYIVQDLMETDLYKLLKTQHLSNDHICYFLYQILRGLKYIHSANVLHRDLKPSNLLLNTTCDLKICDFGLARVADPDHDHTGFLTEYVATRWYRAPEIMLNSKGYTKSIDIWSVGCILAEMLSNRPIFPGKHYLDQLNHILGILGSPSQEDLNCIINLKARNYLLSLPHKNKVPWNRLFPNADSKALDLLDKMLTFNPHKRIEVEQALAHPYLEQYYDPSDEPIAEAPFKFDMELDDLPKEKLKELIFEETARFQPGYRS

IC50 [nM]	SMILES
440	CC(=O)c1ccc(N2CCN(C(=O)CN3CC[C@@H](C(=O)Nc4ccc(O)c(Br)c4)C3)CC2)cc1
4200	CC(=O)c1ccc(N2CCN(C(=O)CN3CC[C@@H](C(=O)Nc4ccc(O)c(C)c4)C3)CC2)cc1
1300	CC(=O)c1ccc(N2CCN(C(=O)CN3CC[C@@H](C(=O)Nc4ccc(O)c(F)c4)C3)CC2)cc1

Second part, the molecule before the results:

SMILES	IC50 [nM]
CC(=O)c1ccc(N2CCN(C(=O)CN3CC[C@@H](C(=O)Nc4ccc(O)cc4Cl)C3)CC2)cc1	12700
CC(=O)c1ccc(N2CCN(C(=O)CN3CCC(C(=O)Nc4ccc(O)c(Cl)c4)C3)CC2)cc1 (racemic)	1200
O=C(Nc1ccc(O)c(Cl)c1)[C@@H]1CCN(CC(=O)N2CCN(c3cccc(Cl)c3)CC2)C1	700
CC(=O)c1ccc(N2CCN(C(=O)CN3CC[C@@H](C(=O)Nc4cc(Cl)c(O)c(Cl)c4)C3)CC2)cc1	> 10000
O=C(Nc1ccc(O)c(Cl)c1)[C@@H]1CCN(CC(=O)N2CCN(c3ccc(-c4ccccc4)cc3)CC2)C1	5600
O=C(Nc1ccc(O)c(Cl)c1)[C@@H]1CCN(CC(=O)N2CCN(c3nc4ccccc4s3)CC2)C1	480

These molecules were tested against T1, Mitogen-activated protein kinase 1 (assay: Binding to unphosphorylated ERK2 (unknown origin) by temperature dependent fluorescence (TdF) assay).

Kd [nM]	SMILES
> 10000	CC(=O)c1ccc(N2CCN(C(=O)CN3CC[C@@H](C(=O)Nc4ccc(O)cc4Cl)C3)CC2)cc1
150	CC(=O)c1ccc(N2CCN(C(=O)CN3CCC(C(=O)Nc4ccc(O)c(Cl)c4)C3)CC2)cc1 (racemic)
70	O=C(Nc1ccc(O)c(Cl)c1)[C@@H]1CCN(CC(=O)N2CCN(c3cccc(Cl)c3)CC2)C1
> 10000	CC(=O)c1ccc(N2CCN(C(=O)CN3CC[C@@H](C(=O)Nc4cc(Cl)c(O)c(Cl)c4)C3)CC2)cc1
150	O=C(Nc1ccc(O)c(Cl)c1)[C@@H]1CCN(CC(=O)N2CCN(c3ccc(-c4ccccc4)cc3)CC2)C1
170	O=C(Nc1ccc(O)c(Cl)c1)[C@@H]1CCN(CC(=O)N2CCN(c3nc4ccccc4s3)CC2)C1
280	CC(=O)c1ccc(N2CCN(C(=O)CN3CC[C@@H](C(=O)Nc4ccc(O)c(F)c4)C3)CC2)cc1

What follows are molecules tested against T2, Dual specificity mitogen-activated protein kinase kinase; MEK1/2 (Homo sapiens) (UniProt P36507+Q02750) (assay: Binding affinity to phosphorylated MEK (unknown origin) by temperature dependent fluorescence (TdF) assay).
T2 sequence (P36507 whole entry, looked up): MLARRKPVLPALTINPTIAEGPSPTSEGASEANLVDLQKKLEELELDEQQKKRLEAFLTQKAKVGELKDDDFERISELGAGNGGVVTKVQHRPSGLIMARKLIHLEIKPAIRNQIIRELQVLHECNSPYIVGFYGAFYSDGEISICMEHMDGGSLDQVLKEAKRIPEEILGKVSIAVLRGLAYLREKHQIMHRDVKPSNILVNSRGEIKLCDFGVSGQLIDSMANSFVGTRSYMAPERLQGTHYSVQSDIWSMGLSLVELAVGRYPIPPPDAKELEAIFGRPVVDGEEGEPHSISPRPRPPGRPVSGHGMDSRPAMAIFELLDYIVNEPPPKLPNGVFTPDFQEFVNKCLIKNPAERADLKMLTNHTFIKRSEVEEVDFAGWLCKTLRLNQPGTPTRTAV
T2 sequence (Q02750 whole entry, looked up): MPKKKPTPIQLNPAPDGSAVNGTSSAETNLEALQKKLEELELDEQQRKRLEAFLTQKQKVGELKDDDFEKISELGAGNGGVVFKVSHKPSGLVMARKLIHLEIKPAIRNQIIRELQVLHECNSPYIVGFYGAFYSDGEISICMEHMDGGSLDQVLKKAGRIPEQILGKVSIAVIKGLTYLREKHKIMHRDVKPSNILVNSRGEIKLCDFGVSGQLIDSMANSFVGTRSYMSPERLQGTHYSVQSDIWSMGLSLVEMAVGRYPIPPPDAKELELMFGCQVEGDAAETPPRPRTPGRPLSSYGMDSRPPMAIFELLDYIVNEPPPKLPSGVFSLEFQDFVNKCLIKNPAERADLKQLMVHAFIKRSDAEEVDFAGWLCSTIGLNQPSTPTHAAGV

Activity	SMILES
inactive	CC(=O)c1ccc(N2CCN(C(=O)CN3CC[C@@H](C(=O)Nc4ccc(O)c(Br)c4)C3)CC2)cc1
inactive	CC(=O)c1ccc(N2CCN(C(=O)CN3CC[C@@H](C(=O)Nc4ccc(O)c(C)c4)C3)CC2)cc1
inactive	CC(=O)c1ccc(N2CCN(C(=O)CN3CC[C@@H](C(=O)Nc4ccc(O)c(F)c4)C3)CC2)cc1

The next lines start with the molecule.

SMILES	Activity
CC(=O)c1ccc(N2CCN(C(=O)CN3CC[C@@H](C(=O)Nc4ccc(O)cc4Cl)C3)CC2)cc1	inactive
CC(=O)c1ccc(N2CCN(C(=O)CN3CCC(C(=O)Nc4ccc(O)c(Cl)c4)C3)CC2)cc1 (racemic)	inactive
O=C(Nc1ccc(O)c(Cl)c1)[C@@H]1CCN(CC(=O)N2CCN(c3cccc(Cl)c3)CC2)C1	inactive
CC(=O)c1ccc(N2CCN(C(=O)CN3CC[C@@H](C(=O)Nc4cc(Cl)c(O)c(Cl)c4)C3)CC2)cc1	inactive
O=C(Nc1ccc(O)c(Cl)c1)[C@@H]1CCN(CC(=O)N2CCN(c3ccc(-c4ccccc4)cc3)CC2)C1	inactive
O=C(Nc1ccc(O)c(Cl)c1)[C@@H]1CCN(CC(=O)N2CCN(c3nc4ccccc4s3)CC2)C1	inactive

What follows are molecules tested against T1, Mitogen-activated protein kinase 1 (assay: Inhibition of activated ERK2 (unknown origin) using IMAP peptide substrate after 30 mins by activated ERK2 assay).
Method in brief: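 IMAP fluorescence-polarization assay. Started with 1 μM substrate peptide (100 nM fluorescein-labelled) and 30 μM ATP. Run 30 min, stopped with IMAP beads, read after 30 min. N = 2.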

IC50 [nM]	SMILES
3600	CC(=O)c1ccc(N2CCN(C(=O)CN3CC[C@@H](C(=O)Nc4ccc(O)c(Br)c4)C3)CC2)cc1
2500	CC(=O)c1ccc(N2CCN(C(=O)CN3CC[C@@H](C(=O)Nc4ccc(O)c(C)c4)C3)CC2)cc1
11600	CC(=O)c1ccc(N2CCN(C(=O)CN3CC[C@@H](C(=O)Nc4ccc(O)c(F)c4)C3)CC2)cc1

More lines, now with the values behind:

SMILES	IC50 [nM]
CC(=O)c1ccc(N2CCN(C(=O)CN3CC[C@@H](C(=O)Nc4ccc(O)cc4Cl)C3)CC2)cc1	50000
CC(=O)c1ccc(N2CCN(C(=O)CN3CCC(C(=O)Nc4ccc(O)c(Cl)c4)C3)CC2)cc1 (racemic)	4200
O=C(Nc1ccc(O)c(Cl)c1)[C@@H]1CCN(CC(=O)N2CCN(c3cccc(Cl)c3)CC2)C1	2100
O=C(Nc1ccc(O)c(Cl)c1)[C@@H]1CCN(CC(=O)N2CCN(c3ccc(-c4ccccc4)cc3)CC2)C1	4400
O=C(Nc1ccc(O)c(Cl)c1)[C@@H]1CCN(CC(=O)N2CCN(c3nc4ccccc4s3)CC2)C1	1600

These molecules were tested against T2, Dual specificity mitogen-activated protein kinase kinase; MEK1/2 (Homo sapiens) (assay: Binding affinity to unphosphorylated MEK (unknown origin) by temperature dependent fluorescence (TdF) assay).

Activity	SMILES
inactive	CC(=O)c1ccc(N2CCN(C(=O)CN3CC[C@@H](C(=O)Nc4ccc(O)c(Br)c4)C3)CC2)cc1
inactive	CC(=O)c1ccc(N2CCN(C(=O)CN3CC[C@@H](C(=O)Nc4ccc(O)c(C)c4)C3)CC2)cc1
inactive	CC(=O)c1ccc(N2CCN(C(=O)CN3CC[C@@H](C(=O)Nc4ccc(O)c(F)c4)C3)CC2)cc1

Further lines, the molecule ahead of its results:

SMILES	Activity
CC(=O)c1ccc(N2CCN(C(=O)CN3CC[C@@H](C(=O)Nc4ccc(O)cc4Cl)C3)CC2)cc1	inactive
CC(=O)c1ccc(N2CCN(C(=O)CN3CCC(C(=O)Nc4ccc(O)c(Cl)c4)C3)CC2)cc1 (racemic)	inactive
O=C(Nc1ccc(O)c(Cl)c1)[C@@H]1CCN(CC(=O)N2CCN(c3cccc(Cl)c3)CC2)C1	inactive
CC(=O)c1ccc(N2CCN(C(=O)CN3CC[C@@H](C(=O)Nc4cc(Cl)c(O)c(Cl)c4)C3)CC2)cc1	inactive
O=C(Nc1ccc(O)c(Cl)c1)[C@@H]1CCN(CC(=O)N2CCN(c3ccc(-c4ccccc4)cc3)CC2)C1	inactive
O=C(Nc1ccc(O)c(Cl)c1)[C@@H]1CCN(CC(=O)N2CCN(c3nc4ccccc4s3)CC2)C1	inactive
